In the library only some 0.79% were active in any assay of this set; here they are far more common.
Rin1 Abl inh: human Rin1-Abl interaction inhibition; P00519+Q13671; TR-FRET Rin1/Abl binding, biochemical; inhibition, % at 7.35 µM; hit rate 0.4% among 360,000; AID 588664; in the data active means inhibition above about 5%, passing the limit was not always enough
PKA-R2B activ: activators of human PKA-R2B complex; AID 504700; activation, % at 11.4 µM; PKA-R2B holoenzyme dissociation, Cy5-IP20 fluorescence polarization; R2B truncated from residue 108, S112A mutant; 0% DMSO only, 100% 113 µM cGMP; hit rate 0.079% among 340,000;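 active means activation above a cutoff set at the mean over all compounds plus 3 SD, cut at about 18% in these data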;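 further: higher means more holoenzyme dissociation and a rise in polarization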
Target sequence (P31323 whole entry, looked up, other chains not shown, the tested form may be a part): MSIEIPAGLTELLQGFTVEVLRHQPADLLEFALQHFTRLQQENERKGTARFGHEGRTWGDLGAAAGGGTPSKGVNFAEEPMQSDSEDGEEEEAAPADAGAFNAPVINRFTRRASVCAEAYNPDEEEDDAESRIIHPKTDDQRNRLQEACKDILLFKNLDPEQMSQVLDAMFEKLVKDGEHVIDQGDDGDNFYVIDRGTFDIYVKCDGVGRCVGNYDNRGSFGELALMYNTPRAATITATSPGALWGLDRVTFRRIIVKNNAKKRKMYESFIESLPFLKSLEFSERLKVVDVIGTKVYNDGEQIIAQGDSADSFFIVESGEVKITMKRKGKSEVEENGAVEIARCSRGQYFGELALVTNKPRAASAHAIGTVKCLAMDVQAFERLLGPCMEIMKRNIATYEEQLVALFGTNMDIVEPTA
PKA-R1A act: activates the PKA-R1A holoenzyme complex. P00514+P68181. PKA-R1A dissociation, Cy5-IP20 fluorescence polarization; scaled: DMSO 0%, 113 µM cGMP 100%. hit rate 0.083% among 340,000. activation, % at 11.4 µM;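 active means percent activation above the mean of all tested compounds plus 3 SD, cut at about 19% in these data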;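 further: higher means more PKAc released from R1A so a rise in polarization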
UCH37 inh: inhibitors of human deubiquitinating enzyme UCH37. inhibition, % (concentration not given with the values). purified proteasome/UCH37, Ub-AMC cleavage fluorescence. hit rate 0.33% among 330,000. AID 588478;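 active means mean inhibition over replicate wells above about 20%, limit read from the data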;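 further: 0% = compound-free wells with enzyme and 100% = wells lacking proteasome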
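Material: Human UCH37 enzyme supplied as purified proteasome complex | Schedule: 30 min preincubation with enzyme, 25 min cleavage at room temperature | Detection: AMC fluorescence 355/460 nm | Measure: % inhibition of Ub-AMC cleavage fluorescence | Controls: Wells without proteasome as full block, compound-free enzyme plus substrate as uninhibited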
R2B FP artifact: FP assay interference, PKA-R2B counter-screen; shares compounds with PKA-R2B activ; FP artifact counterscreen, fluorescence polarization; activation, % at 11.4 µM; hit rate 6% among 270; in the data active means activation above about 20%;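 further: Cy5 labelled IP20 peptide probe with compound but no PKA protein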
PKA-R2B act conf: PKA-R2B complex activation, confirmation; hit rate 9% among 270; activation, % at 11.4 µM; fluorescence polarization; shares compounds with PKA-R2B activ; AID 504797; in the data active means activation above about 19%
Target sequence (P31323 whole entry, looked up): as the sequence (P31323 whole entry, looked up, other chains not shown, the tested form may be a part) above
* marks the source's active call; other numbers are inactive results; x = no result given; ! = repeats disagree.

SMILES | Rin1 Abl inh | PKA-R2B activ | PKA-R1A act | UCH37 inh | R2B FP artifact | PKA-R2B act conf
CCC(=O)n1nc(-c2ccc(OC)cc2)nc1N | 0 | -6 | -9 | -1 | x | x
O=C1CC2(CCCC2)CC(=O)N1CCCCN1CCN(c2ncccn2)CC1 | 4 | 23* | 12 | 1 | 2 | 0
COc1c(C(C)C)cc(NC(C)=O)cc1C(C)C | -3 | 0 | -1 | 5 | x | x
CC(C)CSc1ccc(S(=O)(=O)NCC(=O)O)cc1[N+](=O)[O-] | -2 | 19* | 0 | 2 | 4 | 0
Cc1[nH]c2ccccc2c1C=NNc1nc(N2CCCCC2)nc(N2CCCCC2)n1 | x | x | x | 5 | x | x
Cc1cccc(N2CC(C(=O)NCCC3=CCCCC3)CC2=O)c1C (stereo not given) | -1 | 0 | -2 | 23* | x | x
NC(=O)CSc1nnc(COc2ccccc2)n1CCc1ccccc1 | 2 | 22* | -5 | 1 | 2 | 2
CCOC(=O)Cc1sc(N)nc1C | 1 | -9 | -1 | -1 | x | x
O=C(CSC1=NCCS1)N1CCCC1 | 4 | 22* | -1 | -1 | 2 | -2
COc1ccc(-n2cc(-c3ccc(C)cc3)[n+]3c2SCC3)cc1 | 0 | -13 | 1 | 35* | x | x
CCCN(C)C[C@@H]1Oc2ncc(Br)cc2C(=O)N([C@@H](C)CO)C[C@H]1C | -1 | 20* | 3 | x | 5 | 3
Cc1ccc(S(=O)(=O)CCSc2cccc(C(=O)Nc3ccccc3C(=O)O)c2)cc1 | 0 | -7 | -6 | 25* | x | x
Cc1ccc(SCCC(=O)Nc2cccnc2)cc1 | 0 | x | x | 4 | x | x
O=C(Nc1nnc(-c2ccco2)o1)c1ccc2ccccc2c1 | 0 | -1 | -5 | 4 | x | x
CC#CC(=O)NCC1(N(C)Cc2ccccc2)Cc2ccccc2C1 | 1 | 18* | 5 | 1 | 6 | 2
COc1ccccc1N1CCN(S(=O)(=O)c2cn(C)cn2)CC1 | -4 | 10 | 11 | 1 | x | x
C[C@H]1CN([C@@H](C)CO)C(=O)CCCn2cc(nn2)CO[C@@H]1CN(C)C(=O)c1ccc(N2CCN(C)CC2)cc1 | 3 | x | x | x | x | x
O=C1/C(=C/C=C/c2ccco2)SC(=S)N1c1ccc(O)cc1 | 5.7* | -4 | 9 | 5 | x | x
Cc1ccc2c(c1)c1c3n2CCN(C(=O)CN2CCN(C)CC2)C3CCC1 (stereo not given) | -2 | 1 | 0 | -4 | x | x
Cc1cccc(NC(=S)NCc2ccco2)n1 | 2 | 7 | -2 | 6 | x | x
COc1cccc(NC(=O)C(=O)NCCCN2CCCC2=O)c1 | 2 | 20* | 9 | 3 | 2 | 2
CCOC(=O)Cc1csc(NC(=O)c2c(O)c3ccccc3n(CC(C)C)c2=O)n1 | 1 | -10 | -1 | 1 | x | x
CCOC(=O)Nc1ccc(OC)cc1S(=O)(=O)N1CCCCC1 | -2 | -1 | 5 | 29* | x | x
COc1ccc(-n2nnc3c(=O)n(CC(=O)NCC4CCCO4)cnc32)cc1 (stereo not given) | 2 | -4 | 6 | 1 | x | x
O=C(NCCc1ccccc1)/C(=C/c1ccco1)c1ccccc1 | -2 | -4 | -4 | 0 | x | x
SMILES | Rin1 Abl inh | PKA-R2B activ | PKA-R1A act | UCH37 inh | R2B FP artifact | PKA-R2B act conf
Cc1[nH]c2ccccc2c1C=NNC(=O)c1ccc(N)cc1 | x | x | x | 9 | x | x
CC(C)=CCc1c(O)ccc2c1OC(c1ccc(O)c(O)c1)CC2=O (stereo not given) | 2 | -10 | -6 | 1 | x | x
O=C(NC(=S)NCCC1=CCCCC1)c1ccc(Br)o1 | 4 | -10 | 2 | 1 | x | x
COc1ccc(-c2noc(CN(C(=O)c3ccc4c(c3)OCO4)C(C)C)n2)cc1OC | -1 | 19* | 9 | -2 | -1 | -5
COC(=O)C1CCN(C(=O)c2ccc(OC3CCN(Cc4ccccn4)CC3)cc2)CC1 | -2 | 5 | -12 | 3 | x | x
CN(c1ccccc1)S(=O)(=O)c1ccc(C(=O)Nc2nnc(C3=COCCO3)o2)cc1 | -2 | -17 | -11 | 5 | x | x
CC(C)(C)N1C(=O)Cc2c1nc(N)c1c(N)nc(N3CCCCC3CO)c(C#N)c21 (stereo not given) | 20* | 3 | -3 | -177 | x | x
O=S(=O)(c1ccc2c(c1)OCCO2)N1CCC(c2nc3ccccc3[nH]2)CC1 | 4 | 19* | -1 | 2 | 4 | 2
CCN1/C(=C/c2ccc3cc(C)ccc3[n+]2CC)Sc2cc(C)ccc21 | -21 | 1 | 5 | 14 | x | x
Cc1cccc(CCN2C(N(C)C)=NC[C@@H]2CC(C)C)c1 | 3 | 0 | -7 | 33* | x | x
N#Cc1ccc(C(=O)Nc2nnc(-c3cccs3)o2)cc1 | -5 | -15 | -1 | 13 | x | x
NC(=O)Nc1ccc(Cl)cc1 | 0 | 23* | 2 | 3 | -2 | 1
CCOc1ccc(/C(O)=C2/C(=O)C(=O)N(CCN(CC)CC)C2c2cccs2)cc1 (stereo not given) | -6 | -5 | 9 | 1 | x | x
CCC[C@H]1CN(c2ccc(OC)cc2)C(=O)[C@@H]1CC(=O)Nc1ccccc1 | -2 | 5 | 3 | x | x | x
Cn1c(=O)[nH]c(=O)c2c1nc(N1CCN(c3ccccc3)CC1)n2CCSc1ncccn1 | 2 | -2 | -17 | 4 | x | x
Cc1nc(CCNC(=O)CC2C(=O)NCCN2Cc2ccoc2)nc2c1CCCC2 (stereo not given) | 2 | 23* | 4 | 3 | 3 | 3
C=CCOc1ccc(/C(O)=C2\C(=O)C(=O)N(CCN(C)C)C2c2cccs2)cc1 (stereo not given) | -2 | -8 | -8 | 24* | x | x
Cc1nc2ccccc2c(=O)n1N=Cc1ccc(C(C)C)cc1 | x | x | x | -1 | x | x
Cc1ccc(C(NC(=O)N2CCOCC2)C(Cl)Cl)cc1F (stereo not given) | -1 | 22* | -11 | 3 | 5 | 5
COc1ccc(-c2noc(CCC(=O)Nc3cc(Cl)c(OC)cc3OC)n2)cc1 | 0 | 11 | -4 | 6 | x | x
COc1ccc(NC(=O)c2cc3c(COC(C)=O)cnc(C)c3oc2=Nc2cccc(C(=O)O)c2)c(OC)c1 | 2 | -3 | 19* | 6 | x | x
Cc1ccc(OCc2cc(C(=O)NC(C)Cc3cnccn3)no2)cc1C (stereo not given) | -3 | 21* | 4 | 1 | 7 | 5
COC(=O)C1C(=O)C2=C(CC1C)NC(C)=C(C(=O)OC(C)C)C2c1ccc(OC)c(O)c1 (stereo not given) | -3 | 12 | 20* | -6 | x | x
C=CCNC(=O)c1onc(CSc2ccncc2)c1C(=O)NCC=C | 0 | 22* | -9 | 0 | 3 | 0
COc1cc(/C=C2\SC(=S)N(CCC(=O)Nc3ccccc3O)C2=O)cc(OC)c1OC | -3 | 1 | 1 | 7 | x | x
CC(C(=O)O)c1ccc(-c2ccccc2)c(F)c1 (stereo not given) | 0 | 21*! | -8 | -2 | 0 | 5

Source: PubChem
